PGC1a Ac signal – raises PGC1a acetylation signal in U2OS cells; 350,000 compounds, 0.21% hits; activation, % at 15.6 µM; U2OS PGC1a acetylation AlphaScreen, overnight; AID 651723;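 active = every replicate reaching activation of at least 50%, whatever the mean replicate activation; inconclusive = replicates that disagree or another doubt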;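 note: hits raise the AlphaScreen acetylation signal above neutral controls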
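Test system: U2OS cells expressing flag-PGC1a plus GCN5; Amount: 7000 U2OS cells per well; Compound: single test concentration per compound; Incubation: compound overnight at 37 °C, each detection step 1 h RT; Signal: AlphaScreen lysate read.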
G6PC hep suppr – PGC-1a acetylation activator altering hepatocyte G6PC expression; shares compounds with PGC1a Ac signal; primary mouse hepatocytes, G6PC mRNA qPCR, forskolin; G6PC suppression (normalized activity, % of positive control; higher = more suppression), % at 26 µM; 240 tested, under 10 active; AID 743463;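 active = dose curves showing G6PC suppression whose half-maximal dose is at most twice the top valid dose; inconclusive = flat curves with moderate negative activity, or unreliable fits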;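 note: G6PC expression relative to GAPDH housekeeping gene as delta delta Ct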
Hep PCK1 suppr – hepatocyte PCK1 expression change via PGC-1a acetylation activation; shares compounds with PGC1a Ac signal; primary mouse hepatocytes, PCK1 mRNA qPCR, forskolin-stimulated; PCK1 expression decrease, unspecified at 26 µM; 230 tested, under 10 active; AID 743465;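 active = compounds lowering PCK1 expression whose fitted half-maximal concentration is at most twice the top tested dose; inconclusive = flat fit with moderate opposite-direction effect, or poor fit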;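 note: higher delta delta Ct means lower PCK1 expression so positive values indicate hits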
PGC1a hep suppr – hepatocyte PGC-1a expression change via PGC-1a acetylation activation. shares compounds with PGC1a Ac signal. 240 tested, under 10 active. primary mouse hepatocytes, PGC-1a mRNA qPCR, forskolin; top dose 26 µM. max activity (PGC-1a expression decrease), %. AID 743467;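 active = compound lowering PGC-1a expression with fitted half-maximal concentration at most twice its top tested dose; inconclusive = flat curve with moderate opposite-direction effect, or poor fit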
A number is an active result; 0 = inactive; ? = inconclusive; - = no result given. Not all results are given here.

SMILES | PGC1a Ac signal | G6PC hep suppr | Hep PCK1 suppr | PGC1a hep suppr
c1ccc(-c2c(-c3ccccc3)n(Cc3ccco3)c3ncnc(NCCCn4ccnc4)c23)cc1 | 125 | 0 | 0 | 0
O=C(CCNNC(=O)c1ccncc1)NCc1ccccc1 | 0 | - | - | -
Cc1noc(C)c1S(=O)(=O)Nc1ccc2c(c1)C(=O)N([C@@H](C)CO)C[C@@H](C)[C@@H](CN(C)Cc1ccc3c(c1)OCO3)OCCCC[C@@H](C)O2 | 0 | 0 | 0 | ?
C[C@@H]1CN([C@@H](C)CO)C(=O)c2cccc(NC(=O)C3CCCCC3)c2O[C@@H]1CN(C)CC1CCCCC1 | 0 | - | - | -
Cc1[nH]c2ccc(C(C)C)cc2c1CC(=O)O | 0 | - | - | -
CN1[C@@H]2CC(OC(=O)[C@H](CO)c3ccccc3)C[C@H]1[C@@H]1O[C@@H]12 (some centres not stated) | 0 | - | - | -
CNC[C@H]1Oc2ncc(C#CC3CCCCC3)cc2C(=O)N([C@H](C)CO)C[C@H]1C | 0 | - | - | -
c1coc(CN(Cc2cccs2)Cc2nnnn2C2CCCCC2)c1 | ? | 0 | 0 | ?
Cc1ccccc1S(=O)(=O)NCC[C@@H]1CC[C@@H](NC(=O)C2CCOCC2)[C@H](CO)O1 | 0 | - | - | -
O=C(NCc1ccccc1)C1Cc2c(-c3ccc(Cl)cc3)ccnc2O1 (configuration not stated) | 69 | 0 | 0 | 0
CN(c1cc2c(c3c1ccn3C)C1CCC2C1)C1CCCCC1 (configuration not stated) | 0 | - | - | -
Cc1cc(Br)c(OCc2ccc(C(=O)N/N=C/c3ccc[nH]3)cc2)c(Br)c1 | 0 | - | - | -
CC(=O)c1ccc(Nc2cc(C)nc3ccc(C)cc23)cc1 | 0 | - | - | -
CC(C)CC#Cc1ccc2c(c1)O[C@H](CN(C)Cc1ccccc1)[C@@H](C)CN([C@H](C)CO)S2(=O)=O | 0 | - | - | -
CC(C)(C)c1ccc(C(=O)NCCN2CCOCC2)cc1 | 0 | - | - | -
COC(=O)C(Nc1ccccc1Cl)(c1cc(C)c(O)c(C)c1)C(F)(F)F (configuration not stated) | 69 | 0 | 0 | ?
C[C@H]1CN([C@@H](C)CO)S(=O)(=O)c2ccc(C3=CCCC3)cc2O[C@@H]1CN(C)C | 0 | - | - | -
C[C@H](CO)N1C[C@H](C)[C@@H](CN(C)C(=O)C2CCCCC2)Oc2cc(C#Cc3ccncc3)ccc2S1(=O)=O | 0 | - | - | -
Cc1ccccc1Cn1cc(NC(=O)c2cc(-c3cccs3)on2)cn1 | ? | - | 0 | 0
O=C(Nc1ccc(-c2noc(-c3cccs3)n2)cc1)c1cccnc1 | 137 | 0 | 0 | ?
COc1ccc(C(c2nnnn2C2CCCC2)N2CCC(C)CC2)c(OC)c1 (configuration not stated) | 100 | 0 | 0 | 0
CN(C)CCCNc1cc(-c2ccccc2)nc2cc(-c3cccc(F)c3)nn12 | ? | 0 | ? | ?
N#Cc1ccc(C(=O)CSc2nnc(-c3ccc(C(F)(F)F)cn3)s2)cc1 | 0 | - | - | -
COCCCn1[nH]c2c3c(ccc2c1=O)C(=O)c1ccccc1C3=O | 0 | - | - | -
CCCCNC(=O)c1ccc(CS(=O)(=O)c2ccccc2OC)o1 | 0 | - | - | -
SMILES | PGC1a Ac signal | G6PC hep suppr | Hep PCK1 suppr | PGC1a hep suppr
CCn1c(=O)c2c(cnn2C)c2ccccc21 | 0 | - | - | -
COc1ccc(NC(=O)/C(Cl)=C(/Cl)S(=O)Cc2ccccc2)cn1 (configuration not stated) | 0 | - | - | -
COc1ccc(-c2cc(-c3ccccc3O)[nH]n2)cc1OC | 95 | 0 | 0 | 0
CO[C@H]1CN(C)C(=O)c2cc(NC(=O)NC(C)C)ccc2OC[C@H](C)N(Cc2ccc(-c3ccccn3)cc2)C[C@@H]1C | 0 | - | - | -
CC(=O)Nc1ccc(NC(=O)CN(c2cc(Cl)ccc2Cl)S(C)(=O)=O)cc1 | 117 | 0 | - | 0
C[C@H]1CN([C@@H](C)CO)C(=O)c2cc(-c3cncnc3)cnc2O[C@@H]1CN(C)C(=O)c1cccc(F)c1 | 0 | - | - | -
O=C(NCCCN1CCOCC1)c1ccccc1N1C(=O)[C@@H]2Cc3c([nH]c4ccccc34)C(c3ccccc3)N2C1=O (some centres not stated) | 320 | 0 | 0 | 0
O=C(CSc1nnnn1-c1ccc(F)cc1)NNC(=O)c1ccco1 | 0 | - | - | -
O=C(NCc1csc(-c2cccs2)n1)c1cccc(Cl)c1 | 0 | 0 | 0 | 0
Cc1cc(C)c2nc(N3CCCC(C(=O)N4CCC(C(N)=O)CC4)C3)sc2c1 (configuration not stated) | 0 | - | - | -
CC(Oc1ccc(Cl)cc1Cl)c1nc(-c2ccc(NC(=O)c3cccnc3)cc2)no1 (configuration not stated) | 88 | 0 | 0 | ?
Cc1ccc(S(=O)(=O)N[C@@H]2CC[C@@H](CCNC(=O)c3ccccc3F)O[C@H]2CO)cc1 | 0 | - | - | -
N#Cc1cccc(-c2ccc([C@@H]3[C@@H]4CN(S(=O)(=O)c5ccc(-c6ccccc6)cc5)C[C@H]3N4)cc2)c1 | 0 | - | - | -
CC(C)(C)c1ccc(OCCSc2nc3ccccc3n2CC(=O)O)cc1 | 0 | - | - | -
CC(=O)c1cc(-c2ccccc2)n(CCC(=O)NC2CCCCC2)c1C | ? | 0 | 0 | 0
Cc1ccc(/C=N/N2CCN(Cc3ccccc3)CC2)cc1 | 0 | - | - | -
c1nc(NC2CCCCCC2)c2[nH]cnc2n1 | 0 | - | - | -
COc1ccc(S(=O)(=O)N(C)C[C@@H]2Oc3ncc(-c4ccccc4)cc3C(=O)N([C@H](C)CO)C[C@@H]2C)cc1 | 0 | - | - | -
OC(CN1c2ccccc2Sc2ccccc21)Cn1nnc2ccccc21 (configuration not stated) | 76 | - | 0 | 0
COc1ccc(N(C(=O)c2csnn2)C(C(=O)NC2CCCC2)c2cccs2)cc1 (configuration not stated) | 53 | 0 | - | ?
CCOc1ccc(N2C(=O)CC(Cc3ccc(Br)cc3)C2=O)cc1 (configuration not stated) | 0 | - | - | -
COc1ccc(S(=O)(=O)Nc2ccc3c(c2)C(=O)N([C@H](C)CO)C[C@H](C)[C@H](CN(C)S(=O)(=O)c2cn(C)cn2)OCCCC[C@@H](C)O3)cc1 | 0 | - | - | -
Cc1ccc(S(=O)(=O)N[C@H]2C=C[C@@H](CC(=O)NCCN3CCCCC3)O[C@H]2CO)cc1 | 0 | - | 0 | 0
Cc1cccc(C(=O)O/N=C/c2c(Cl)n(C)c3ccccc23)c1 | 0 | - | - | -
CN1Cc2c(N3CCOCC3)nc3sc(C(=O)c4ccc(Br)cc4)c(N)c3c2CC1(C)C | 83 | 0 | 0 | 0
SMILES | PGC1a Ac signal | G6PC hep suppr | Hep PCK1 suppr | PGC1a hep suppr
COc1cccc(N2C(=NC(=O)c3ccccc3)SC3CS(=O)(=O)CC32)c1 (configuration not stated) | 0 | - | - | -
Cn1ncc(Cl)c1C(=O)Nc1sc2c(c1C(N)=O)CCC2 | 59 | 0 | 0 | 0
CCOC(=O)CNS(=O)(=O)c1cc(-c2nnc(Nc3ccc4c(c3)OCO4)c3ccccc23)ccc1C | 168 | 0 | 0 | 0
O=C(CN1CCC(n2c(=O)[nH]c3ccccc32)CC1)NCc1ccc(Cl)s1 | - | 0 | 0 | 0
CCOCCCNC(=O)c1ccccc1SC | 0 | - | - | -
COC1(C)CN(Cc2ccccc2Br)[C@H](/C=C/c2ccccc2)[C@H](Cc2ccccc2)O1 (some centres not stated) | 0 | - | - | -
CC1CCCCC1NC(=O)C1CCN(C(=O)NC2CCCCC2)CC1 (configuration not stated) | 0 | - | - | -
CC(=O)N(C)C[C@H]1Oc2cc(-c3ccc(C#N)cc3)ccc2S(=O)(=O)N([C@@H](C)CO)C[C@@H]1C | 0 | - | - | -
O=C(CCl)Nc1cc(SCC(O)CO)cc([N+](=O)[O-])c1 (configuration not stated) | 0 | - | - | -
N#Cc1ccc(CCc2ccccc2)[nH]c1=O | 0 | - | - | -
CC(C)C#Cc1ccc([C@@H]2[C@H](CO)N3C(=O)CN(C(=O)NC4CCCC4)C[C@@H]23)cc1 | 0 | - | - | -
O=C(NCc1cccnc1)/C(=C\c1ccc(-c2ccc(Cl)c(Cl)c2)o1)S(=O)(=O)c1ccccc1 | 0 | - | - | -
O=C(Nc1ccc2c(c1)OCO2)C1CCN(c2ccc(S(=O)(=O)N3CCOCC3)cc2)CC1 | 0 | 0 | 0 | 0
CC(C)NC(=O)Nc1ccc2c(c1)C(=O)N([C@@H](C)CO)C[C@@H](C)[C@@H](CN(C)S(=O)(=O)c1ccccc1)OCCCC[C@H](C)O2 | 0 | - | - | -
COc1cc(/C=C2\CC(C(C)(C)C)C/C(=C\c3cc(OC)c(OC)c(OC)c3)C2=O)cc(OC)c1OC (configuration not stated) | 0 | - | - | -
CC(C)[C@H](C)NC(=O)N(C)C[C@H]1OCc2ccccc2-c2c(n(C)c3ccccc23)C(=O)N([C@H](C)CO)C[C@H]1C | 59 | 0 | 0 | 0

Assay outcomes (PubChem BioAssay)
